Reference: ChEMBL document CHEMBL1140699, “Stereospecific high-affinity TRPV1 antagonists: chiral N-(2-benzyl-3-pivaloyloxypropyl) 2-[4-(methylsulfonylamino)phenyl]propionamide analogues” (J Med Chem, 2008)
pKi: −log10 of the molar value. Activity calls are given as the source filed them. The rule behind the calls is not given here.

Experiments:
[1] = molecular target: Transient receptor potential cation channel subfamily V member 1 (Rattus norvegicus) (UniProt O35433); experiment: Agonist activity at rat TRPV1 receptor expressed in CHO cells assessed as calcium 45 uptake at 30 uM; assay type: functional, cell-based
Summary of the method: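 45Ca2+ uptake in CHO cells heterologously expressing rat TRPV1 (CHO/VR1). Compounds tested for agonism at 30 µM and scored as not effective or weakly effective. Results from 1–5 experiments.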

[2] = molecular target: T1, Transient receptor potential cation channel subfamily V member 1 (Rattus norvegicus, UniProt O35433); experiment: Displacement of [3H]RTX from rat TRPV1 receptor expressed in CHO cells; assay type: cell-based
Summary of the method: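 Competitive binding against [3H]resiniferatoxin in CHO cells heterologously expressing rat TRPV1 (CHO/VR1). Affinity reported as Ki.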

[3] = molecular target: T1, Transient receptor potential cation channel subfamily V member 1; experiment: (§1) Antagonist activity at rat TRPV1 receptor expressed in CHO cells assessed as calcium 45 uptake; assay type: functional, cell-based
[4] = molecular target: Transient receptor potential cation channel subfamily V member 1 (Rattus norvegicus) (UniProt O35433); experiment: Agonist activity at rat TRPV1 receptor expressed in CHO cells assessed as calcium 45 uptake relative to 300 nM capsaicin; assay type: functional, cell-based
[5] = molecular target: Transient receptor potential cation channel subfamily V member 1 (Rattus norvegicus) (UniProt O35433); experiment: Antagonist activity at rat TRPV1 receptor expressed in CHO cells assessed as capsaicin-induced calcium 45 uptake; assay type: functional, cell-based; set-up: concentration or dose not given beside the values
Summary of the method: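 Chinese hamster ovary cells heterologously expressing rat TRPV1 (CHO/VR1). Compounds were tested as antagonists of 150 nM capsaicin-induced ⁴⁵Ca²⁺ uptake. Antagonism was reported as Ki, with activity scored at 30 µM where potency was low. Results come from 1–5 experiments.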

[6] = molecular target: Transient receptor potential cation channel subfamily V member 1 (Rattus norvegicus) (UniProt O35433); experiment: as §1; assay type: functional, cell-based

T1 sequence (O35433 whole entry): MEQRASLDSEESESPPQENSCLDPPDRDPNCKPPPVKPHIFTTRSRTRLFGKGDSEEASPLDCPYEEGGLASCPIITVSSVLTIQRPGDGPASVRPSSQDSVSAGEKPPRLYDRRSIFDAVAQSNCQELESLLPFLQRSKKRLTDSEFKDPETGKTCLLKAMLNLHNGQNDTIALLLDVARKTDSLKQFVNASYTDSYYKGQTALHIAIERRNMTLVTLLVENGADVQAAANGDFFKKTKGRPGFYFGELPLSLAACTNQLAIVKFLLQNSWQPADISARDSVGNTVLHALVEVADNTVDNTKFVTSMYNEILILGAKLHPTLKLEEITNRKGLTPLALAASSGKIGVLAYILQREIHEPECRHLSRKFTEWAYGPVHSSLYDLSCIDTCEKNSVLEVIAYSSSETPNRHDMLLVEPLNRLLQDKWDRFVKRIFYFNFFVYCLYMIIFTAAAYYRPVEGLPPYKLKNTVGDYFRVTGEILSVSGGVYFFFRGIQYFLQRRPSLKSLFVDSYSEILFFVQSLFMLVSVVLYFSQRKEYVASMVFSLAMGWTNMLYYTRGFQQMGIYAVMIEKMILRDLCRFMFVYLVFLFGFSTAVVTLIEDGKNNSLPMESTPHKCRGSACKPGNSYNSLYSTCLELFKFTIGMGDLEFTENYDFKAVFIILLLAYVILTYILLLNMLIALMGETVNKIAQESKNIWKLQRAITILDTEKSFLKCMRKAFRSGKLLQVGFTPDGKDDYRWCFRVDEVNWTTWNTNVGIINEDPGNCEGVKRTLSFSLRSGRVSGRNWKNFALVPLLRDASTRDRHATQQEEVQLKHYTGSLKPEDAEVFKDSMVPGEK
Chain of Transient receptor potential cation channel subfamily V member 1 (Rattus norvegicus) (O35433 whole entry): as above

SMILES	Activity [1]	also measured
Oc1cc2c(cc1O)CN(C(=S)NCCc1ccc(Cl)cc1)CCC2	inactive	
C[C@@H](C(=O)NC[C@@H](COC(=O)C(C)(C)C)Cc1ccccc1)c1ccc(NS(C)(=O)=O)c(F)c1	inactive	
C=C(C)[C@]12C[C@@H](C)[C@@]34O[C@](Cc5ccccc5)(O[C@@H]1[C@@H]3C=C(COC(=O)Cc1cc(I)c(O)c(OC)c1)C[C@]1(O)C(=O)C(C)=C[C@@H]41)O2 [IODORESINIFERATOXIN]	inactive	pKi [2]: 9.21; pKi [3]: 7.91
C[C@@H](C(=O)NC[C@@H](COC(=O)C(C)(C)C)Cc1ccc(C(C)(C)C)cc1)c1ccc(NS(C)(=O)=O)c(F)c1		Activity [4]: 9%
COc1cc(C(C)C(=O)NCC(COC(=O)C(C)(C)C)Cc2ccc(C)c(C)c2)ccc1NS(C)(=O)=O (configuration not stated)		Activity [5]: 63%; Activity [4]: 10%
Cc1ccc(CC(CNC(=O)Cc2ccc(NS(C)(=O)=O)c(F)c2)COC(=O)C(C)(C)C)cc1C (configuration not stated)		Activity [5]: 71%
CC(C(=O)NCC(COC(=O)C(C)(C)C)Cc1ccc(C(C)(C)C)cc1)c1ccc(NS(C)(=O)=O)c(Cl)c1 (configuration not stated)		Activity [5]: 61%
C[C@H](C(=O)NC[C@H](COC(=O)C(C)(C)C)Cc1ccc(C(C)(C)C)cc1)c1ccc(NS(C)(=O)=O)c(Cl)c1	inactive	
C[C@@H](C(=O)NC[C@H](COC(=O)C(C)(C)C)Cc1ccccc1)c1ccc(NS(C)(=O)=O)c(F)c1	inactive	
COc1cc(C2(C(=O)NCC(COC(=O)C(C)(C)C)Cc3ccc(C)c(C)c3)CC2)ccc1NS(C)(=O)=O (configuration not stated)	inactive	
C[C@H](C(=O)NC[C@@H](COC(=O)C(C)(C)C)Cc1ccccc1)c1ccc(NS(C)(=O)=O)c(F)c1	inactive	pKi [2]: 7.78
COc1cc(C(C)C(=O)NCC(COC(=O)C(C)(C)C)Cc2ccc(C(C)(C)C)cc2)ccc1NS(C)(=O)=O (configuration not stated)		Activity [4]: 40%; Activity [6]: inactive
COc1cc(C(C)(C)C(=O)NCC(COC(=O)C(C)(C)C)Cc2ccc(C)c(C)c2)ccc1NS(C)(=O)=O (configuration not stated)	inactive	
Cc1ccc(CC(CNC(=S)NCc2ccc(NS(C)(=O)=O)c(F)c2)COC(=O)C(C)(C)C)cc1C (configuration not stated)	inactive	
Cc1ccc(CC(CNC(=O)C2(c3ccc(NS(C)(=O)=O)cc3)CC2)COC(=O)C(C)(C)C)cc1C (configuration not stated)	inactive	
C[C@H](C(=O)NC[C@H](COC(=O)C(C)(C)C)Cc1ccccc1)c1ccc(NS(C)(=O)=O)c(F)c1	inactive	
CC(C)(C)C(=O)OCC(CNC(=S)NCc1ccc(NS(C)(=O)=O)c(F)c1)Cc1ccc(C(C)(C)C)cc1 (configuration not stated)		Activity [4]: 5%; pKi [3]: 7.28
Cc1ccc(CC(CNC(=O)C(C)c2ccc(NS(C)(=O)=O)cc2)COC(=O)C(C)(C)C)cc1C (configuration not stated)	inactive	
C[C@@H](C(=O)NC[C@H](COC(=O)C(C)(C)C)Cc1ccc(C(C)(C)C)cc1)c1ccc(NS(C)(=O)=O)c(F)c1	inactive	
Cc1ccc(CC(CNC(=O)C2(c3ccc(NS(C)(=O)=O)c(F)c3)CC2)COC(=O)C(C)(C)C)cc1C (configuration not stated)	inactive	
CC(C(=O)NCC(COC(=O)C(C)(C)C)Cc1ccc(C(C)(C)C)cc1)c1ccc(NS(C)(=O)=O)c(F)c1 (configuration not stated)		Activity [5]: 95%; Activity [4]: 8%
C[C@H](C(=O)NC[C@@H](COC(=O)C(C)(C)C)Cc1ccc(C(C)(C)C)cc1)c1ccc(NS(C)(=O)=O)c(F)c1	inactive	pKi [2]: 8.20
CC(C(=O)NCC(COC(=O)C(C)(C)C)Cc1ccc(C(C)(C)C)cc1)c1ccc(NS(C)(=O)=O)cc1 (configuration not stated)	inactive	
C[C@H](C(=O)NC[C@H](COC(=O)C(C)(C)C)Cc1ccc(C(C)(C)C)cc1)c1ccc(NS(C)(=O)=O)c(F)c1	inactive	pKi [2]: 8.39
C[C@H](C(=O)NC[C@@H](COC(=O)C(C)(C)C)Cc1ccc(C(C)(C)C)cc1)c1ccc(NS(C)(=O)=O)c(Cl)c1	inactive	
Cc1ccc(CC(CNC(=O)C(C)(C)c2ccc(NS(C)(=O)=O)cc2)COC(=O)C(C)(C)C)cc1C (configuration not stated)	inactive	
Cc1ccc(CC(CNC(=O)C(C)c2ccc(NS(C)(=O)=O)c(F)c2)COC(=O)C(C)(C)C)cc1C (configuration not stated)	inactive	
Cc1ccc(CC(CNC(=O)C(C)(C)c2ccc(NS(C)(=O)=O)c(F)c2)COC(=O)C(C)(C)C)cc1C (configuration not stated)	inactive	pKi [2]: 6.55
CC(C)(C)C(=O)OCC(CNC(=O)Cc1ccc(NS(C)(=O)=O)c(F)c1)Cc1ccc(C(C)(C)C)cc1 (configuration not stated)		Activity [5]: 56%; Activity [4]: 7%; pKi [3]: 6.36
Cc1ccc(CC(CNC(=O)C(C)c2ccc(NS(C)(=O)=O)c(Cl)c2)COC(=O)C(C)(C)C)cc1C (configuration not stated)		Activity [4]: 16%
